ChEMBL document CHEMBL2021803, “Antitumor agents. 289. Design, synthesis, and anti-breast cancer activity in vivo of 4-amino-2H-benzo[h]chromen-2-one and 4-amino-7,8,9,10-tetrahydro-2H-benzo[h]chromen-2-one analogues with improved water solubility” (J Nat Prod, 2012)
Values after ≈ are worked out from the molar mass of the structure shown. Active and inactive are the calls of the source. No cut-off for these calls is given here.

Columns and labels:
DU-145 = assay: Cytotoxicity against human DU145 cells after 72 hrs by SRB assay; format: functional, cell-based
SK-BR-3 = assay: Cytotoxicity against human SKBR3 cells after 72 hrs by SRB assay; format: functional, cell-based
A549 = assay: Cytotoxicity against human A549 cells after 72 hrs by SRB assay; format: functional, cell-based
[1] = Cytotoxicity against human KBVIN cells after 72 hrs by SRB assay; format: functional, cell-based
KB = assay: Cytotoxicity against human KB cells after 72 hrs by SRB assay; format: functional, cell-based
Mus musculus [2] = assay: Antiproliferative activity of Brca/p53 mutant mouse mammary epithelial cells assessed as reduction in DNA synthesis at 0.1 mg, ip administered daily for 10 days by BrdU-based immunostaining method; format: functional, Epithelial cell; parameters: scale not given: the % may be the effect or the level left
Method in brief: (§1)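 Three-month-old mice (C57BL/6 × 129/Sv mixed background; wild-type or Brca1/p53 Cre mutant) dosed i.p. daily, 0.1 mg in 10 μL of […] DMSO stock plus 30 μL 40% PEG and 60 μL 0.9% NaCl, made fresh; vehicle controls. Paraffin sections, citrate pH 6.0 microwave retrieval 20 min, anti-BrdU 1:1000, ABC detection; BrdU-positive cells averaged over 15 ducts.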

[3] = Solubility of the compound in water; format: physicochemical
Mus musculus [4] = assay: Antiproliferative activity of wild type mouse mammary epithelial cells assessed as reduction in DNA synthesis at 0.1 mg, ip administered daily for 10 days by BrdU-based immunostaining method; format: organism-based, Epithelial cell; settings: in vivo, 240 h; method in brief: as §1
Mus musculus [5] = assay: Reduction in ductal branching in Brca/p53 mutant mouse at 0.1 mg, ip administered daily for 10 days; format: functional, organism-based
Method in brief: (§2)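 Three-month-old wild-type or Brca1/p53 Cre mutant mice (mixed C57BL/6 × 129/Sv) given 0.1 mg i.p. daily (DMSO stock […] diluted in 40% PEG and 0.9% NaCl at dosing); vehicle controls. Fourth-pair mammary glands whole-mounted, Carnoy's fixed 3 h, Carmine alum stained overnight. Branching points counted in three random areas totaling about 2 mm².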

Mus musculus [6] = assay: Reduction in ductal branching in wild type mouse mammary gland at 0.1 mg, ip administered daily for 10 days by immunostaining technique; format: functional, organism-based; parameters: scale not given: the % may be the effect or the level left; settings: in vivo, 240 h; method in brief: as §2
Mus musculus [7] = assay: Reduction in ductal branching in Brca/p53 mutant mouse mammary gland at 0.1 mg, ip administered daily for 10 days by immunostaining technique; format: functional; parameters: scale not given: the % may be the effect or the level left; settings: in the assay text read “Carmine alum whole-mount staining” for “immunostaining technique”; method in brief: as §2
Mus musculus [8] = assay: Induction of apoptosis in Brca/p53 mutant mouse mammary gland assessed as increase in cleaved caspase-3 at 0.1 mg, ip administered daily for 10 days by immunohistochemical staining method relative to vehicle-treated control; format: functional
Method in brief: (§3)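 Wild-type or Brca1/p53 Cre mutant mice (C57BL/6 × 129/Sv), three months old, dosed i.p. daily with 0.1 mg in DMSO/40% PEG/0.9% NaCl (10:30:60 μL), made fresh; vehicle controls. Mammary glands fixed in 4% paraformaldehyde at 4 °C overnight, paraffin-embedded, cut into 5-μm sections. Retrieval by boiling in citrate pH 6.0, then rabbit polyclonal anti-cleaved caspase-3. Read as percentage of positive cells per duct.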

Mus musculus [9] = assay: Induction of apoptosis in wild type mouse mammary gland assessed as increase in cleaved caspase-3 at 0.1 mg, ip administered daily for 10 days by immunohistochemical staining method relative to vehicle-treated control; format: organism-based; settings: in vivo, 240 h; method in brief: as §3
Mus musculus [10] = assay: Induction of apoptosis in Brca/p53 mutant mouse mammary gland assessed as increase in cytoplasmic localization of cleaved caspase-3 at 0.1 mg, ip administered daily for 10 days by immunohistochemical staining method; format: functional, organism-based; method in brief: as §3
Mus musculus [11] = assay: Induction of apoptosis in Brca/p53 mutant mouse mammary gland assessed as increase in perinuclear localization of cleaved caspase-3 at 0.1 mg, ip administered daily for 10 days by immunohistochemical staining method; format: functional, organism-based; method in brief: as §3

Compound | IC50 (DU-145; du-145) [nM] | IC50 (SK-BR-3; sk-br-3) [nM] | IC50 (A549; a549) [nM] | IC50 ([1]; kbvin) [nM] | IC50 (KB; kb) [nM] | IC50 (DU-145; Homo sapiens, DU-145, 72 h) [nM] | IC50 (SK-BR-3; Homo sapiens, SK-BR-3, 72 h) [nM] | IC50 (A549; Homo sapiens, A549, 72 h) [nM] | IC50 ([1]; Homo sapiens, KBVIN, 72 h) [nM] | IC50 (KB; Homo sapiens, KB, 72 h) [nM] | further results
Nc1ccc(Nc2cc(=O)oc3c2ccc2ccccc23)cc1 [listing 1 of 3 here] | 49 | 53 | 54 | 47 | 48 | – | – | – | – | – | –
COc1ccc(Nc2cc(=O)oc3c2ccc2ccccc23)cc1 | – | – | – | – | – | 110 | 130 | 170 | 130 | 110 | Activity (Mus musculus [2]): 55%; solubility [3]: 0.69 µg/mL (≈ 2.17 µM); Activity (Mus musculus [4]): Non-toxic; Activity (Mus musculus [5]): Active; Activity (Mus musculus [6]): 15%; Activity (Mus musculus [7]): 75%
Nc1ccccc1Nc1cc(=O)oc2c1ccc1ccccc12 [listing 1 of 2 here] | 8700 | 9500 | 9100 | 9000 | 8200 | – | – | – | – | – | –
Nc1ccc(Nc2cc(=O)oc3c2ccc2ccccc23)cc1 [listing 2 of 3 here] | – | – | – | – | – | 40 | 38 | 55 | 44 | 54 | fold change (FC) (Mus musculus [8]): 4.8; Activity (Mus musculus [2]): 81%; solubility [3]: 33.9 µg/mL (≈ 112 µM); Activity (Mus musculus [4]): Non-toxic; fold change (FC) (Mus musculus [9]): 2.1; Activity (Mus musculus [6]): 15%; Activity (Mus musculus [7]): 69%
CN(C)c1ccc(Nc2cc(=O)oc3c2ccc2ccccc23)cc1 [listing 1 of 2 here] | 300 | 270 | 590 | 410 | 470 | – | – | – | – | – | –
Nc1cccc(Nc2cc(=O)oc3c2ccc2ccccc23)c1 [listing 1 of 2 here] | – | – | – | – | – | 150 | 150 | 190 | 160 | 120 | –
Nc1ccccc1Nc1cc(=O)oc2c3c(ccc12)CCCC3 [listing 1 of 2 here] | > 10000 | 8700 | 8000 | 7000 | 7400 | – | – | – | – | – | –
Nc1ccc(Nc2cc(=O)oc3c4c(ccc23)CCCC4)cc1 [listing 1 of 3 here] | 66 | 85 | 62 | 65 | 69 | – | – | – | – | – | –
CN(C)c1ccc(Nc2cc(=O)oc3c4c(ccc23)CCCC4)cc1 [listing 1 of 2 here] | – | – | – | – | – | 470 | 770 | 540 | 540 | 720 | –
O=c1cc(NC2CCN(Cc3ccccc3)CC2)c2ccc3c(c2o1)CCCC3 [listing 1 of 2 here] | – | – | – | – | – | 5800 | 7700 | 7000 | 6200 | 6500 | –
Nc1ccc(Nc2cc(=O)oc3c4c(ccc23)CCCC4)cc1 [listing 2 of 3 here] | – | – | – | – | – | – | – | – | – | – | Activity (Mus musculus [2]; Epithelial cell): inactive; Activity (Mus musculus [10]): Active; Activity (Mus musculus [11]): Active; Activity (Mus musculus [5]): Active
Nc1cccc2c(Nc3cc(=O)oc4c3ccc3ccccc34)cccc12 [listing 1 of 2 here] | 180 | 240 | 240 | 170 | 210 | – | – | – | – | – | –
O=c1cc(NC2CCN(Cc3ccccc3)CC2)c2ccc3ccccc3c2o1 [listing 1 of 2 here] | – | – | – | – | – | > 10000 | > 10000 | > 10000 | 7600 | 8300 | –
Nc1cccc(Nc2cc(=O)oc3c4c(ccc23)CCCC4)c1 [listing 1 of 2 here] | – | – | – | – | – | 440 | 480 | 400 | 470 | 440 | –
CN(C)c1ccc(Nc2cc(=O)oc3c2ccc2ccccc23)cc1 [listing 2 of 2 here] | – | – | – | – | – | 360 | 300 | 430 | 350 | 600 | –
O=c1cc(NC2CCN(Cc3ccccc3)CC2)c2ccc3c(c2o1)CCCC3 [listing 2 of 2 here] | 8300 | 9300 | > 10000 | 8300 | 9100 | – | – | – | – | – | –
Nc1ccc(Nc2cc(=O)oc3c4c(ccc23)CCCC4)cc1 [listing 3 of 3 here] | – | – | – | – | – | 53 | 74 | 58 | 53 | 56 | fold change (FC) (Mus musculus [8]): 4.5; fold change (FC) (Mus musculus [9]): 4; Activity (Mus musculus [6]): 15%; Activity (Mus musculus [7]): 70%
Nc1cccc(Nc2cc(=O)oc3c4c(ccc23)CCCC4)c1 [listing 2 of 2 here] | 340 | 560 | 500 | 450 | 480 | – | – | – | – | – | –
Nc1cccc(Nc2cc(=O)oc3c2ccc2ccccc23)c1 [listing 2 of 2 here] | 180 | 240 | 150 | 150 | 170 | – | – | – | – | – | –
Nc1ccccc1Nc1cc(=O)oc2c3c(ccc12)CCCC3 [listing 2 of 2 here] | – | – | – | – | – | 5000 | 5200 | 5000 | 5200 | 4900 | –
COc1ccc(Nc2cc(=O)oc3c4c(ccc23)CCCC4)cc1 | – | – | – | – | – | 38 | 64 | 49 | 46 | 37 | Activity (Mus musculus [2]; Epithelial cell): inactive; Activity (Mus musculus [5]): Active; Activity (Mus musculus [6]): 15%; Activity (Mus musculus [7]): 65%
CN(C)c1ccc(Nc2cc(=O)oc3c4c(ccc23)CCCC4)cc1 [listing 2 of 2 here] | 330 | 490 | 440 | 390 | 380 | – | – | – | – | – | –
Nc1ccccc1Nc1cc(=O)oc2c1ccc1ccccc12 [listing 2 of 2 here] | – | – | – | – | – | > 10000 | > 10000 | > 10000 | > 10000 | > 10000 | –
O=c1cc(NC2CCN(Cc3ccccc3)CC2)c2ccc3ccccc3c2o1 [listing 2 of 2 here] | – | – | – | 9400 | > 10000 | – | – | – | – | – | –
Nc1cccc2c(Nc3cc(=O)oc4c3ccc3ccccc34)cccc12 [listing 2 of 2 here] | – | – | – | – | – | 150 | 200 | 160 | 150 | 160 | –
Nc1ccc(Nc2cc(=O)oc3c2ccc2ccccc23)cc1 [listing 3 of 3 here] | – | – | – | – | – | – | – | – | – | – | Activity (Mus musculus [10]): Active; Activity (Mus musculus [11]): Active; Activity (Mus musculus [5]): Active
